Source: the M2OR odorant receptor database

Legend:
Settings in all cases: stereoisomer not certain
OR52Z1P (Homo sapiens) = OR52Z1P (Homo sapiens) (UniProt P0C646)
Outline: (§1)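 Whether a receptor–molecule pair is responsive (active) rests on the original authors' judgment that its measured signal was statistically different from baseline. Pairs without that judgment are non-responsive (inactive). Sources used varied assay methods, commonly transient luciferase assays in mammalian cell lines.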

OR56A1 (Homo sapiens) = OR56A1 (Homo sapiens) (UniProt Q8NGH5)
OR56A1 (Homo sapiens), sequence (Q8NGH5 whole entry): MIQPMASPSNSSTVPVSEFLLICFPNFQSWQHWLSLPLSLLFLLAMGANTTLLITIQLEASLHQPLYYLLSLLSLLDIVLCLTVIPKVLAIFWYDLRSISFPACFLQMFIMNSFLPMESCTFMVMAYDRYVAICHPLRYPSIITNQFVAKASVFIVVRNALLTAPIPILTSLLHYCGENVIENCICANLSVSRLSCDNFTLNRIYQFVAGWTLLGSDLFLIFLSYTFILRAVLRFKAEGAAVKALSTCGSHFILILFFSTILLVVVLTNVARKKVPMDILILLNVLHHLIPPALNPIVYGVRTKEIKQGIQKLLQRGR
Outline: as §1

OR56A3 (Homo sapiens) = OR56A3 (Homo sapiens) (UniProt Q8NH54)
OR56A3 (Homo sapiens), sequence (Q8NH54 whole entry): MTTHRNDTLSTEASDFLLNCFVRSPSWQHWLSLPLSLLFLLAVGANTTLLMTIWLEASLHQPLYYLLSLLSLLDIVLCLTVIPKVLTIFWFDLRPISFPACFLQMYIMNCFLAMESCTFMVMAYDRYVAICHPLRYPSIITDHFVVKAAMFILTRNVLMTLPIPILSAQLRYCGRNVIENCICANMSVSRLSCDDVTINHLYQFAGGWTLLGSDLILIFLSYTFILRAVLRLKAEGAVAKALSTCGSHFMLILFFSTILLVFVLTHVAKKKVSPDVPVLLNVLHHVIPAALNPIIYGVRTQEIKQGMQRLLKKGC
Outline: as §1

OR56A4 (Homo sapiens) = OR56A4 (Homo sapiens) (UniProt Q8NGH8)
OR56A4 (Homo sapiens), sequence (Q8NGH8 whole entry): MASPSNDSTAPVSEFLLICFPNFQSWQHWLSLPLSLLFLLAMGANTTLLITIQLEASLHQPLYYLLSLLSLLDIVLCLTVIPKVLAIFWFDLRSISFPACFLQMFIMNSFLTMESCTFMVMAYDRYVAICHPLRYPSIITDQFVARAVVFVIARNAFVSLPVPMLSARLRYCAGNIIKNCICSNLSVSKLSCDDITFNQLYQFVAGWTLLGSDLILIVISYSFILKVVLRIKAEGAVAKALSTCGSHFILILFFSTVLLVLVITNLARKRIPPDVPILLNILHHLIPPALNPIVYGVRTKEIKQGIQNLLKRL
Outline: as §1

OR56A5 (Homo sapiens) = OR56A5 (Homo sapiens) (UniProt P0C7T3)
OR56A5 (Homo sapiens), sequence (P0C7T3 whole entry): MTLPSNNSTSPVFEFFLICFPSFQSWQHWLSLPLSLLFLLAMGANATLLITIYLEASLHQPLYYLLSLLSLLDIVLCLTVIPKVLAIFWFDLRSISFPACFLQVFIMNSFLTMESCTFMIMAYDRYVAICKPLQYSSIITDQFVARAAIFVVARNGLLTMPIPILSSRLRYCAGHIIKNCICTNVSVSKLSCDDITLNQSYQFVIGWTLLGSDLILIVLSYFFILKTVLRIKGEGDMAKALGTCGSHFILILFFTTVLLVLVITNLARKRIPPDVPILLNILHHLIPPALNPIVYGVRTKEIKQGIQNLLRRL
Outline: as §1

OR56B1 (Homo sapiens) = OR56B1 (Homo sapiens) (UniProt Q8NGI3)
OR56B1 (Homo sapiens), sequence (Q8NGI3 whole entry): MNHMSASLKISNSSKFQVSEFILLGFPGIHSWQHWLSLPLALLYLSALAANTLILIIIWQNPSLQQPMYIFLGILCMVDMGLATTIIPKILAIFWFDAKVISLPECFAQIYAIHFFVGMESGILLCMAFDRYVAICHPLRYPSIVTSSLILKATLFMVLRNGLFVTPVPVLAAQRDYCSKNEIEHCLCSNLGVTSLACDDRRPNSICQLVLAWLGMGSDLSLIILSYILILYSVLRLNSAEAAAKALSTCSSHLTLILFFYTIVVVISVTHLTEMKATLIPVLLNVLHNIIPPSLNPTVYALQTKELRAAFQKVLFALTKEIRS
Outline: as §1

OR56B4 (Homo sapiens) = OR56B4 (Homo sapiens) (UniProt Q8NH76)
OR56B4 (Homo sapiens), sequence (Q8NH76 whole entry): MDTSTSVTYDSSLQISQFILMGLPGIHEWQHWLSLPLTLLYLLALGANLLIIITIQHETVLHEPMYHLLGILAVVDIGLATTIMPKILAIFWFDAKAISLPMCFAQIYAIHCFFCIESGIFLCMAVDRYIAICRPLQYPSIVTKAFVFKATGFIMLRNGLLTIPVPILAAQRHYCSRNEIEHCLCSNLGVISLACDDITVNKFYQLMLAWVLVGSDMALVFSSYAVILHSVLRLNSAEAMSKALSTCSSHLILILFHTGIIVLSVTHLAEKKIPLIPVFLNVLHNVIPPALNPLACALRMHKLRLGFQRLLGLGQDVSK
Outline: as §1

OR5A1 (Homo sapiens) = OR5A1 (Homo sapiens) (UniProt Q8NGJ0)
OR5A1 (Homo sapiens), sequence (Q8NGJ0 whole entry): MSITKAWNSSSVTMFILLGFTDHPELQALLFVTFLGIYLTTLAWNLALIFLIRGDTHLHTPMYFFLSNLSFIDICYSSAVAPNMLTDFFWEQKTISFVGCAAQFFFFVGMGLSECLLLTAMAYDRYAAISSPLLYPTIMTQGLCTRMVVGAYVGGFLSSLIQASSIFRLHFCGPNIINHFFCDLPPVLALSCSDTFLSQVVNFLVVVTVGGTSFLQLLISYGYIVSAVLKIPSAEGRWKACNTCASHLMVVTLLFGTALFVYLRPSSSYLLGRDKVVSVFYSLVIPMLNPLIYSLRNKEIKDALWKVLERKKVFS
Outline: as §1

OR5A2 (Homo sapiens) = OR5A2 (Homo sapiens) (UniProt Q8NGI9)
OR5A2 (Homo sapiens), sequence (Q8NGI9 whole entry): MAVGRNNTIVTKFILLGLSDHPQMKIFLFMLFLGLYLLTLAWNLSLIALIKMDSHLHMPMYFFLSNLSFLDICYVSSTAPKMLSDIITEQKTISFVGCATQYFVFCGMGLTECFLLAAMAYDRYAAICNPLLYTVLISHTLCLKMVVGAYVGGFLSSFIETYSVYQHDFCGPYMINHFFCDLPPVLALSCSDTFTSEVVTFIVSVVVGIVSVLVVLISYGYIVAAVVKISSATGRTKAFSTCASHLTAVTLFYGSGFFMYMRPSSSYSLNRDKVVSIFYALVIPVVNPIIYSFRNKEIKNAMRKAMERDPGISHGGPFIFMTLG
Outline: as §1

OR5A1 D183N = tested on: OR5A1 D183N
OR5A1 D183N, sequence (as listed by the source, stated change not applied): as the sequence (Q8NGJ0 whole entry) above, with D183N counted along it
Outline: as §1

Measured: odorant receptor agonist call;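 also: active if original authors judged signal statistically different from baseline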

OR52Z1P (Homo sapiens), sequence (P0C646 whole entry): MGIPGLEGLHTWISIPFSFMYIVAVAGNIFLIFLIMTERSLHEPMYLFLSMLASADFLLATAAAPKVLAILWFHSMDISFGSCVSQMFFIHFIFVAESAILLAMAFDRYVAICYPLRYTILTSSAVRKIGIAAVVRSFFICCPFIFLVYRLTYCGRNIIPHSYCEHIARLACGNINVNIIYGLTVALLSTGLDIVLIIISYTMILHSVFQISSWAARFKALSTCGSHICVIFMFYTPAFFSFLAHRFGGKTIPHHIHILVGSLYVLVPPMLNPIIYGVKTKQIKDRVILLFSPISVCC

Cc1c([N+](=O)[O-])c(C)c([N+](=O)[O-])c(C(C)(C)C)c1[N+](=O)[O-]
not listed: OR5A1 D183N
inactive: all other assays above

C=CCOC(=O)Cc1ccccc1
not listed: OR52Z1P (Homo sapiens) | OR56A4 (Homo sapiens)
inactive: all other assays above
